Here are results for four molecules from ChEMBL document CHEMBL2375320, “Synthesis and antimicrobial activity of polyhalo isophthalonitrile derivatives” (2013).

Common to all, as to format: functional
Test [1] has as its system Candida albicans. Description: Antifungal activity against Candida albicans ATCC 10231 assessed as growth inhibition after 24 hrs by microbroth dilution method. In a few lines:
(§1)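 Tube dilution: each compound or positive control (norfloxacin, fluconazole) prepared in DMSO at 11 concentrations from 0.98 to 1000 µg/mL. Inoculum and sterile water added to tubes each holding 1 mL of compound solution. Tubes incubated 24 h and inspected for turbidity. MIC is the lowest concentration with no visible growth. Run in triplicate.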

Test [2] concerns Bacillus cereus. The experiment in a line: Antibacterial activity against Bacillus cereus ATCC 14579 assessed as growth inhibition after 24 hrs by microbroth dilution method. As to conditions: ATCC 14579, 24 h. In a few lines: as §1
For test [3], the system named is Staphylococcus aureus. Description: Antibacterial activity against Staphylococcus aureus ATCC 6538 assessed as growth inhibition after 24 hrs by microbroth dilution method. The conditions noted are these: ATCC 6538, 24 h. A digest of the protocol: as §1
Background: Dilution methods test growth across graded concentrations, often in twofold steps.

The test system of test [4] is Candida albicans. Description: Antifungal activity against Candida albicans ATCC 10231 assessed as growth inhibition at 1000 ug/mL after 72 hrs by disk diffusion method. As to conditions: for zone of inhibition at 1000 µg/mL: ATCC 10231, 72 h, read-out: IZ. In a few lines:
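Candida grown and kept on Sabouraud glucose agar plates. Compounds screened at a fixed 1000 µg/mL, with fluconazole as positive control. Plates incubated at 26 °C for 72 h, then zones of inhibition measured in mm.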

In the next test the test system is Pseudomonas aeruginosa. Description: Antibacterial activity against Pseudomonas aeruginosa ATCC 15442 assessed as growth inhibition at 1000 ug/mL after 24 hrs by disk diffusion method. As to conditions: for zone of inhibition at 1000 µg/mL: ATCC 15442, 24 h, read-out: IZ. (Agar diffusion results depend on both activity and mobility in agar.)
The test system of a further test is Escherichia coli. The experiment in a line: Antibacterial activity against Escherichia coli ATCC 8099 assessed as growth inhibition at 1000 ug/mL after 24 hrs by disk diffusion method.
Test [5] concerns Staphylococcus aureus. The experiment in a line: Antibacterial activity against Staphylococcus aureus ATCC 6538 assessed as growth inhibition at 1000 ug/mL after 24 hrs by disk diffusion method. The conditions noted are these: ATCC 6538, 24 h, read-out: IZ.
For test [6], the system named is Bacillus cereus. Description: Antibacterial activity against Bacillus cereus ATCC 14579 assessed as growth inhibition at 1000 ug/mL after 24 hrs by disk diffusion method. The conditions noted are these: ATCC 14579, 24 h, read-out: IZ.

SMILES strings stand for the structures. Converted amounts (≈) assume the structure as drawn. The source made the active and inactive calls. Bounds are passed on as bounds.

With `COc1ccc(Nc2c(F)c(F)c(C#N)c(F)c2C#N)cc1`, the MIC (as a rule, the smallest concentration in the dilution series that meets the test's criterion for growth inhibition) in the test with Candida albicans [1] is “inactive”. The MIC is > 1000 µg/mL with Bacillus cereus [2] and 375 µg/mL (≈ 1240 µM) with Staphylococcus aureus [3]. For the same molecule, the “inhibition zone (IZ)” value in the test on Candida albicans [4], with Pseudomonas aeruginosa and in the test on Escherichia coli was “inactive” each time. For the same molecule, the zone of inhibition at 1000 µg/mL in the test with Staphylococcus aureus [5] amounted to 8.7 mm; with Bacillus cereus [6], 8.6 mm.

Regarding `N#Cc1c(F)c(F)c(Nc2ccccc2)c(C#N)c1F`, the MIC was 3.9 µg/mL (≈ 14.3 µM) in the test with Candida albicans [1] (ATCC 10231, 24 h); 6.8 µg/mL (≈ 24.9 µM) with Bacillus cereus [2]; 3.3 µg/mL (≈ 12.1 µM) in the test with Staphylococcus aureus [3]. The zone of inhibition at 1000 µg/mL with Candida albicans [4] was 17.3 mm; in the test with Pseudomonas aeruginosa, 8 mm; in the test with Staphylococcus aureus [5], 23 mm; in the test on Bacillus cereus [6] it was 17.8 mm. Moreover, in the test on Escherichia coli, the “inhibition zone (IZ)” value was “inactive”.

With `N#Cc1c(F)c(F)c(NCc2ccccc2)c(C#N)c1F`, the MIC with Candida albicans [1] (ATCC 10231, 24 h) is 10.4 µg/mL (≈ 36.2 µM); with Bacillus cereus [2] it was 3.9 µg/mL (≈ 13.6 µM); in the test with Staphylococcus aureus [3], 1.3 µg/mL (≈ 4.53 µM). The zone of inhibition at 1000 µg/mL turned out to be 11.6 mm with Candida albicans [4], 19.3 mm in the test on Staphylococcus aureus [5] and 18.1 mm in the test with Bacillus cereus [6]. Besides, the “inhibition zone (IZ)” value in the test on Pseudomonas aeruginosa and with Escherichia coli was “inactive” each time.

Consider `N#Cc1c(F)c(Cl)c(Nc2ccccc2)c(C#N)c1F`, for which the minimal inhibitory concentration (MIC) in the test on Candida albicans [1] (ATCC 10231, 24 h) stood at 0.5 µg/mL (≈ 1.73 µM); in the test with Bacillus cereus [2], 125 µg/mL (≈ 432 µM); in the test with Staphylococcus aureus [3], 3.9 µg/mL (≈ 13.5 µM). The zone of inhibition at 1000 µg/mL turned out to be 13.6 mm in the test on Candida albicans [4], 7.5 mm in the test on Pseudomonas aeruginosa, 13 mm in the test with Staphylococcus aureus [5] and 14.6 mm in the test with Bacillus cereus [6]. Further, the “inhibition zone (IZ)” value in the test with Escherichia coli is “inactive”.
